PREPL inh: human PREPL enzyme inhibition. recombinant PREPL, fluorescence polarization activity-based probe. Q4J6C6. AID 2751. 320,000 compounds, 0.68% hits. inhibition, % at 5.96 µM; in the data active means inhibition above about 43%;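 further: 0% = enzyme with DMSO and 100% = wells lacking enzyme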
Target sequence (Q4J6C6 whole entry, looked up): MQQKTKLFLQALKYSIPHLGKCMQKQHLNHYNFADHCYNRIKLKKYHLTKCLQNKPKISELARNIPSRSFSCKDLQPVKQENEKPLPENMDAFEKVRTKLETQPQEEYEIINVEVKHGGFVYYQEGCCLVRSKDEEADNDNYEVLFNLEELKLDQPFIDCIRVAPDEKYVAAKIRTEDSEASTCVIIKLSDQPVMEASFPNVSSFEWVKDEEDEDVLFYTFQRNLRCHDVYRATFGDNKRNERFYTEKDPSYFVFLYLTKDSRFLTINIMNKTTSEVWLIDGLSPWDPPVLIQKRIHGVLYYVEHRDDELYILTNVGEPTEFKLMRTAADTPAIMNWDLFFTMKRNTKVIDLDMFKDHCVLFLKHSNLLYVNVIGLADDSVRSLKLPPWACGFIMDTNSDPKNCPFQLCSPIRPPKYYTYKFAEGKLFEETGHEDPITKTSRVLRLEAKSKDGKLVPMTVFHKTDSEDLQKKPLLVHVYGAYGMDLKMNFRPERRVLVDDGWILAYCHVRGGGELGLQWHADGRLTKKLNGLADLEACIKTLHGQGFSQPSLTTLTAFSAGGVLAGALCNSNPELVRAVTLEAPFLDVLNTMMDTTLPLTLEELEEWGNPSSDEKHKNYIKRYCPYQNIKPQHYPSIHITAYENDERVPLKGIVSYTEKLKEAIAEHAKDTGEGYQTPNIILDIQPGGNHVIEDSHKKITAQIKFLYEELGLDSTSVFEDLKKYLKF
T cruzi repl: blocks replication of Trypanosoma cruzi | T. cruzi beta-gal in NIH3T3, luminescence, 90 h | inhibition, % (concentration not given with the values) | 300,000 compounds, 1.4% hits;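 active means mean inhibition across valid replicates above about 55%, limit read from the data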;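 further: signal also drops with host cell toxicity which is not excluded here; 0% = plate median of DMSO wells and 100% = zero luminescence signal; higher percent means less beta-gal luminescence so fewer parasites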
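Incubation – ≥90 h infection period, 3 h prior cell attachment · System – NIH/3T3 fibroblasts plus reporter T. cruzi · Doses – compound pinned at 50 nL/well, DMSO · Read-out basis – percent inhibition of parasite-derived β-gal signal · Signal – luminescent β-galactosidase signal after 60 min lysis · Also added – 5000 T. cruzi trypomastigotes/well · Medium – Low-serum DMEM with 2% FBS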
GRIN3A LBD mod: modulators (binders) of human NR3A ligand-binding domain; NR3A LBD differential scanning fluorimetry, Tm shift; 0% = protein alone, 100% = glycine-bound protein; Tm shift relative to glycine control, % at 25 µM; 340,000 compounds, 2.5% hits; AID 1259313;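 active means melting temperature shift of at least 10% of the positive control shift, at one fixed dose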
CSC inhib: cancer stem cell inhibition. cancer stem cell-like cells viability, luminescence. inhibition, % at 7.5 µM. 300,000 compounds, 1.1% hits; in the data active means inhibition above about 75%; tested in HMLE shEcad cells
Beta apoptosis: blocks beta cell apoptosis; INS-1E cytokine-induced death, ATP luminescence, 48 h; percent of positive-control rescue, neutral wells zero; protection from apoptosis, % (test concentration not listed); 300,000 compounds, 0.8% hits;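 active means Every replicate reaches about 75%, or at least half do and their mean reaches it too, limit read from the data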;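 further: 0% = cytokine-treated negative control wells and 100% = positive control rescue; higher means more ATP so stronger rescue from cytokine killing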
CHOP inh: inhibitors of CHOP induction in ER stress response | CHO-K1 CHOP-promoter luciferase, tunicamycin-induced, 15-18 h | inhibition, % at 10 µM | 220,000 compounds, 3.8% hits;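 active means compounds that reduced the stress-induced luciferase reporter signal by more than about 70% of percent inhibition, limit read from the data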;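 further: 0% = tunicamycin plus vehicle and 100% = wells without tunicamycin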
* marks the source's active call; other numbers are inactive results; ? = inconclusive; . = no result given. Compounds with a hit are over-represented: about 6.7% of the library has one in this group of screens.

SMILES | PREPL inh | T cruzi repl | GRIN3A LBD mod | CSC inhib | Beta apoptosis | CHOP inh
FC(F)(F)c1cc(-c2cccs2)nc2nc(N3CCOCC3)sc12 | -7 | 17 | 0 | -13 | 3 | 94*
CCCOc1ncnc2c1[nH]c1ccccc12 | 5 | 0 | 2 | 2 | 10 | 72*
CCOc1ccc(-c2nnn(CC(=O)Nc3cccc(OC)c3)n2)cc1OCC | 3 | 0 | -1 | -5 | -4 | 49
O=C(N/N=C/c1cccnc1)c1ccc(NC(=O)c2cccc(Cl)c2)cc1 | -12 | 10 | 12* | -6 | 2 | .
COc1nc(Nc2cccc(F)c2)nc(OC)n1 | -11 | -7 | -1 | -14 | . | .
O=C(Cc1ccccc1)Nc1ccc(NC(=O)c2ccco2)cc1Cl | 9 | 2 | -2 | 15 | -3 | .
Cc1ccc(S(=O)(=O)C(NC(=O)c2ccccc2)=C(Cl)Cl)cc1 | 10 | 2 | 2 | 41 | -7 | .
CCN(CC)S(=O)(=O)c1ccc(C)c(NC(=O)Cn2cnc3cc([N+](=O)[O-])ccc3c2=O)c1 | 27 | 85* | -5 | 4 | 0 | 3
O=C(NCc1ccon1)C1CCC(=O)N(CCc2cccc(F)c2)C1 (centres undefined) | . | -6 | 0 | . | . | .
O=C1CCN(Cc2ccccc2)C(=S)N1 | . | . | 1 | . | . | .
CSCCC(NC(=O)COc1ccccc1)C(=O)O (centres undefined) | 5 | -10 | 1 | -8 | -1 | -12
COc1cccc(CCc2nnc(N)s2)c1 | -11 | -10 | 0 | -6 | . | .
COc1ccc(CN(C(=S)Nc2ccccc2)C2CC(=O)N(c3ccc(Cl)cc3)C2=O)cc1 (centres undefined) | -9 | 21 | 24* | 18 | -11 | 72*
Cc1cc(NC(=O)c2ccc(NC(=O)c3cccs3)cc2)no1 | 2 | 12 | 14* | -1 | 6 | 42
Cc1c(NC(=O)CN2C(=O)NC(C)(c3ccccc3)C2=O)c(=O)n(-c2ccccc2)n1C (centres undefined) | 2 | -12 | -2 | 4 | -4 | 82*
Cc1ccc(-c2noc(CCCC(=O)Nc3cccnc3)n2)cc1 | 8 | -3 | 2 | 5 | 6 | 78*
Cc1nc2ccccc2cc1OCc1ccc(Cl)cc1 | 12 | 16 | -13 | . | 109* | 83*
CCN(CC)c1ccc2nc3ccccc3[n+](CC)c2c1 | 14 | 53 | -1 | 26 | 99* | .
CCn1nc(C)cc1C(=O)N1CCCC(C(=O)c2ccccc2SC)C1 (centres undefined) | 13 | -21 | 0 | -1 | 0 | .
Cc1cc(NC(=O)c2c(-c3c(F)cccc3Cl)noc2C)no1 | -8 | 9 | 1 | 1 | -2 | -22
COC(=O)c1ccc(NC(=O)Cn2c(-c3nonc3N)nc3ccccc32)cc1 | -6 | -8 | -1 | 9 | 3 | 27
Cn1c(O)c(C2=c3ccccc3=NC2=O)[nH]c1=S | 4 | -18 | -1 | -11 | 5 | 84*
Cc1ccc(Nc2nc(N)c([N+](=O)[O-])c(NCc3ccco3)n2)cc1C | -9 | 26 | -1 | 84* | 7 | 79*
O=C(Nc1ccc(Cl)cc1Cl)C1=Cc2ccccc2OC1 | -10 | -19 | 2 | -7 | 2 | 63
C/C(=N\N(Cc1ccccc1)c1ccccc1)c1cccnc1 | 2 | 62* | -1 | -18 | -3 | 25
SMILES | PREPL inh | T cruzi repl | GRIN3A LBD mod | CSC inhib | Beta apoptosis | CHOP inh
CNC[C@H](CC1CCCCC1)NC[C@H](CO)NCCc1cccc(C(F)(F)F)c1 | 36 | 7 | 2 | 132* | 36 | .
CCOC(CN=c1nc(N(C)C)ss1)OCC | . | . | 22* | . | . | .
CNc1cc(N2CCN(S(=O)(=O)N(C)C)CC2)ccc1[N+](=O)[O-] | 19 | 7 | 10* | 5 | -1 | 10
Cc1ccc(Cn2ccc(NC(=O)c3nn(C)cc3[N+](=O)[O-])n2)cc1 | -1 | ? | -2 | . | -25 | 20
O=C1Nc2ccccc2C(=O)C1(Cl)Cc1ccccc1 (centres undefined) | 20 | 6 | 2 | 12 | -9 | 77*
CCCOc1ccc(C(=O)N2CCN(c3ccc(N)cc3Cl)CC2)cc1 | 5 | 4 | 2 | 76* | 4 | 30
Oc1ccc(/C=N/Nc2cccc3cccnc23)c(O)c1 | 27 | -19 | 32* | . | . | 60
CC1(C(=O)Nc2ccc3c(c2)OCO3)CC1(Cl)Cl (centres undefined) | 6 | 5 | -1 | -13 | -1 | .
